In the library only some 2.1% were active in any assay of this set; here they are far more common.
A3G deaminase = blocks human APOBEC3G single-stranded DNA deamination; Q9HC16; recombinant A3G, ssDNA deamination FAM/TAMRA fluorescence; inhibition, % at 20 µM; 0.28% of 330,000 active;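 active = inhibition of at least 40% at 20 µM, with no more than 30% in the related APOBEC3A deaminase screen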
Target sequence (Q9HC16 whole entry, looked up): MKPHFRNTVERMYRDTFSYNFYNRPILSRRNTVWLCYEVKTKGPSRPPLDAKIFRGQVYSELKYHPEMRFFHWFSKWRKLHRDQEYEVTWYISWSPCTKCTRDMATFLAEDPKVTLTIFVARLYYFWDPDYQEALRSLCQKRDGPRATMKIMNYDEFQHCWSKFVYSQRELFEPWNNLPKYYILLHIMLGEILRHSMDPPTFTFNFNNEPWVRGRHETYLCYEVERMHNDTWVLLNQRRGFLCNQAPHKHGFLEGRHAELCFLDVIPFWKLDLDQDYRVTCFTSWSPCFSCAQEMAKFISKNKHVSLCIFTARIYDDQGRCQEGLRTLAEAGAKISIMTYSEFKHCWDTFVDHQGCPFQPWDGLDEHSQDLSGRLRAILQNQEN
APOBEC3A inh = blocks human APOBEC3A ssDNA deamination | 0.41% of 330,000 active | recombinant A3A, FAM/TAMRA ssDNA deamination fluorescence | P31941 | AID 493011 | inhibition, % at 20 µM;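 active = at least 40% inhibition at 20 µM here, with at most 30% in a related deaminase screen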
SUMO Mot1 rescue = blocks SUMOylation pathway, rescuing yeast Mot1-301 growth | S. cerevisiae Mot1-301 growth rescue, ATP luminescence, 38.5C; percent above DMSO median, 100 means doubled | growth rescue, % at 18.8 µM | 1% of 320,000 active | AID 2716;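 active = every valid replicate shows activation above 250% relative to neutral control wells; inactive = the rest, any valid replicate at or below 250%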
ASAP1 GAP inh = inhibitors of human ASAP1 ArfGAP activity. 0.19% of 360,000 active. AID 624377. ASAP1-stimulated ARF1 GTP hydrolysis, GDP FP detection. Q9ULH1. inhibition, % at 16.5 µM; in the data active = inhibition above about 25%
ARFGAP1 inh = inhibits rat ARF GTPase activating protein 1; AID 651572; Q62848; 0.26% of 360,000 active; Arfgap1-stimulated ARF1 GTP hydrolysis, GDP FP detection; inhibition, % at 16.5 µM;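 active = inhibition above a per-plate limit, mean inhibition of low control wells plus 3 SD, cut at about 25% in these data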
Target sequence (Q62848 1-136 limits assumed): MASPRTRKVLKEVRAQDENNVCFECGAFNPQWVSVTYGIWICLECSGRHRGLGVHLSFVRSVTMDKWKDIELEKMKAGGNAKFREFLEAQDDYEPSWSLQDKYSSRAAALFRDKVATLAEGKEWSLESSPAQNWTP
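Assay system: Rat Arfgap1 GAP domain (His6, aa 1-136), purified enzyme | Buffer or medium: HEPES 25 mM pH 7.5, NaCl 150 mM, MgCl2, DTT | Schedule: GTP hydrolysis reaction 2 h at 25 °C | Signal: FP of antibody-bound GDP Alexa 633 tracer, ex 620/em 688 nm | Measure: Percent inhibition of Arfgap1-stimulated GTP hydrolysis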
C2C12 statin = suppressors of simvastatin-induced myotoxicity in C2C12 myotubes; ATP luminescence, 48 h; scaled: DMSO 0, geranylgeraniol control 100; rescue of ATP level, % at 7.49 µM; 0.78% of 330,000 active; AID 602340;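 active = mean ATP rescue above about 67%, or every replicate alone reaching that limit, limit read from the data, passing the limit was not always enough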;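 also: myotubes were challenged with 10 µM simvastatin during compound exposure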
A3A conf = APOBEC3A (human) deaminase inhibition, confirmed | shares compounds with APOBEC3A inh | recombinant A3A, ssDNA deaminase UDG fluorescence assay | inhibition, % at 20 µM | 63% of 1,400 active | AID 493151;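 active = inhibition reaching a set limit, 80% of the first screen's cutoff, at 20 µM in any replicate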
UDG A3A counter = UDG inhibition in APOBEC3A counter-screen; UDG counterscreen, FAM/TAMRA uracil oligo fluorescence; inhibition, % at 20 µM; 1,000 tested, under 10 active; shares compounds with APOBEC3A inh; call rule not given here
Hits are given with their value; n = inactive; x = no result shown.

SMILES | A3G deaminase | APOBEC3A inh | SUMO Mot1 rescue | ASAP1 GAP inh | ARFGAP1 inh | C2C12 statin | A3A conf | others
CNC(=O)/C(C#N)=C/c1c(N2CC(C)OC(C)C2)nc2ccccn2c1=O (centres undefined) | n | n | n | n | n | x | x
CCN1[C@H](C(=O)NCCc2cn(C)cn2)[C@@H](CO)[C@@H]2Cn3c(ccc(-c4cccnc4)c3=O)[C@@H]21 | x | x | x | x | x | n | x
CCOc1ccc(C(=O)N2CCCC(c3nc(-c4cccs4)no3)C2)cc1 (centres undefined) | n | n | n | n | n | n | x
Cc1ccc(-c2nnc(N(C)C(=O)c3cccnc3)s2)cc1 | n | n | n | n | n | x | x
COc1ccc(N2CC(C(=O)NCc3ccco3)CC2=O)cc1 (centres undefined) | n | 40.9 | n | n | n | n | 45.8 | UDG A3A counter=n
O=C(NCC1(c2ccccc2)CCCC1)c1ccc(Br)cc1 | n | n | n | n | n | x | x
O=C(C[C@H]1C=C[C@@H](NC(=O)C2CC2)[C@@H](CO)O1)NCC1CC1 | x | x | x | x | x | n | x
CC(=O)c1ccc[n+](CC(=O)NC(C)c2ccccc2)c1 (centres undefined) | n | 62 | n | n | n | n | 64 | UDG A3A counter=n
O=C(c1ccc(F)cc1)N1CCC(N2CCOCC2)CC1 | n | n | n | n | n | x | x
Cc1ccc(OCc2ccoc2C(=O)O)cc1C | n | 42 | n | n | n | n | 37 | UDG A3A counter=n
CC(C)c1ccc(N2C(=O)CC(Sc3ncn[nH]3)C2=O)cc1 (centres undefined) | n | n | x | n | n | x | x
CO[C@H]1CN(C)C(=O)c2cc(NC(=O)C3CCC3)ccc2OC[C@@H](C)N(Cc2ccccn2)C[C@H]1C | x | x | x | x | x | n | x
COc1ccc(NC(=O)Nc2ccc3c(c2)[C@H]2C[C@H](CC(=O)N4CCCCC4)O[C@@H](CO)[C@H]2O3)cc1 | x | x | x | x | x | n | x
CC(Nc1ccc(F)cc1)=[N+](C)CCNS(=O)(=O)c1ccc(Cl)cc1 | n | 55 | n | n | n | n | n
CNC(=O)CN(C1CCCCC1)S(=O)(=O)c1ccc(OC)c(Cl)c1 | n | 44 | n | n | n | n | n
C[C@H]1CN([C@@H](C)CO)C(=O)Cc2cc(NC(=O)CCC(F)(F)F)ccc2O[C@H]1CN(C)Cc1ccc(Oc2ccccc2)cc1 | x | x | x | x | x | n | x
COc1ccc2[nH]c(=O)c(CN(C(=O)c3ccco3)C(C)C)cc2c1 | n | 56 | n | n | n | n | 61 | UDG A3A counter=n
CCN1CCN(c2ccc(S(=O)(=O)N3CCCCC3)cc2NC(=O)c2ccccc2)CC1 | n | 46 | n | n | n | n | 23 | UDG A3A counter=n
O=C(/C=C\c1ccc(-c2ccccc2)o1)c1ccccc1 | n | 48.0 | n | n | n | x | 11.1 | UDG A3A counter=n
CC(C)C(=O)Nc1ccc2c(c1)C(=O)N(C)[C@@H]1CC[C@@H](CC(=O)O)O[C@@H]1CO2 | x | x | x | x | x | n | x
O=c1[nH]c(=O)n([C@H]2C[C@H](O)[C@@H](CO)O2)cc1Br | n | n | n | n | n | n | x
Cc1ccc2c(c1)S/C(=C/c1ccc[n+](C)c1)N2CCO | n | 70 | n | n | n | x | 84 | UDG A3A counter=n
O=C(Cn1c2[n+](c3ccc(C(F)(F)F)cc31)CCCCC2)Nc1ccccc1 | n | 60 | n | n | n | x | 62 | UDG A3A counter=n
COc1ccc(NC(=O)N(C)C[C@@H]2Oc3ccc(NC(=O)Cc4cn(C)c5ccccc45)cc3CC(=O)N([C@@H](C)CO)C[C@@H]2C)cc1 | x | x | x | x | x | n | x
CCCCCn1c(=O)c2ccccc2n2c(CCl)nnc12 | n | n | n | n | n | x | x
O=C(CN1CCN(C2CCCCC2)CC1)c1c[nH]c2ccccc12 | n | 51 | n | n | n | n | n
CCCN(Cc1cc2cc(OC)ccc2[nH]c1=O)C(=O)c1ccco1 | n | n | n | n | n | n | x
COc1ccc(NC(=O)/C(C#N)=C/c2ccc(Br)o2)cc1 | n | 67 | n | n | n | n | 58
COc1ccccc1NC(=O)N(C)C[C@@H]1Oc2ncc(C#CC(C)C)cc2C(=O)N([C@H](C)CO)C[C@H]1C | x | x | x | x | x | n | x
CCN(CC)CCCNc1nc(N)c([N+](=O)[O-])c(NCCO)n1 | n | n | n | n | n | x | x
